ChEMBL document CHEMBL3580571, “Bis-arylidene oxindole-betulinic Acid conjugate: a fluorescent cancer cell detector with potent anticancer activity” (ACS Med Chem Lett, 2015)
Activity calls are given as the source filed them. The rule behind the calls is not given here.

Tests used:
[1] = Cellular uptake in human PANC1 cells at 2 uM after 4 hrs by fluorescence microscopic analysis; format: ADME, cell-based; conditions: panc-1, 4 h
Outline: (§1)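 Live cells were examined by fluorescence microscopy for uptake of the intrinsically fluorescent molecules, with untreated cells as control. Uptake was also quantified as % uptake per microgram of cellular protein. Fluorescence values were normalized to the absorption values of each molecule because their absorptivities differ.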

[2] = Cytotoxicity against human PANC1 cells assessed as cell killing effect after 72 hrs by MTT assay; format: functional, cell-based; conditions: PANC-1, 72 h
Outline: (§2)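 Cells were treated continuously for 72 h. Cytotoxicity is reported as IC50 in μM.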

[3] = Cytotoxicity against mouse B16F10 cells assessed as cell killing effect after 72 hrs by MTT assay; format: functional, cell-based; conditions: B16-F10, 72 h; outline: as §2
[4] = Cellular uptake in mouse B16F10 cells at 2 uM after 4 hrs by fluorescence microscopic analysis; format: ADME, cell-based; conditions: b16-f10, 4 h; outline: as §1
[5] = Cytotoxicity against mouse NIH/3T3 cells assessed as cell killing effect after 72 hrs by MTT assay; format: cell-based; conditions: NIH3T3, 72 h; outline: as §2
[6] = Cellular uptake in mouse NIH/3T3 cells at 2 uM after 4 hrs by fluorescence microscopic analysis; format: ADME, cell-based; conditions: nih3t3, 4 h; outline: as §1
OVCAR-3 = test: Cytotoxicity against human OVCAR3 cells assessed as cell killing effect after 72 hrs by MTT assay; format: functional, cell-based; conditions: OVCAR-3, 72 h; outline: as §2
MCF7 = test: Cytotoxicity against human MCF7 cells assessed as cell killing effect after 72 hrs by MTT assay; format: functional, cell-based; conditions: MCF7, 72 h; outline: as §2
[7] = Induction of reactive oxygen species generation in mouse NIH/3T3 cells at 2 uM after 36 hrs by DCFDA dye-based fluorescence microscopic analysis; format: cell-based; conditions: nih3t3, 36 h
Outline: (§3)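 Treated cells were imaged for ROS by fluorescence microscopy at 20× magnification, with untreated cells as control.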

A549 = test: Cytotoxicity against human A549 cells assessed as cell killing effect after 72 hrs by MTT assay; format: functional, cell-based; conditions: A549, 72 h; outline: as §2
B16-F10 [8] = test: Induction of apoptosis in mouse B16F10 cells assessed as late apoptotic cells at 2 uM after 45 hrs by annexinV-FITC/propidium iodide staining-based flow cytometric analysis (reference value: 0.8%); format: functional
Outline: (§4)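 Treated B16F10 cells were double-stained with annexin V and propidium iodide and analysed by flow cytometry, with untreated cells as control. Quadrants: Q1 PI-only (necrotic); Q2 double-positive (post-apoptotic); Q4 annexin-only (apoptotic); Q3 double-negative (healthy).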

MDA-MB-231 = test: Cytotoxicity against human MDA-MB-231 cells assessed as cell killing effect after 72 hrs by MTT assay; format: functional, cell-based; conditions: MDA-MB-231, 72 h; outline: as §2
B16-F10 [9] = test: Induction of reactive oxygen species generation in mouse B16F10 cells at 2 uM after 36 hrs by DCFDA dye-based fluorescence microscopic analysis; format: functional, cell-based; outline: as §3
B16-F10 [10] = test: Induction of apoptosis in mouse B16F10 cells assessed as necrotic cells at 2 uM after 45 hrs by annexinV-FITC/propidium iodide staining-based flow cytometric analysis (reference value: 9%); format: functional; outline: as §4
B16-F10 [11] = test: Induction of apoptosis in mouse B16F10 cells assessed as viable cells at 2 uM after 45 hrs by annexinV-FITC/propidium iodide staining-based flow cytometric analysis (reference value: 90.1%); format: functional; conditions: B16-F10, 45 h, read-out: Activity; outline: as §4
CHO = test: Cytotoxicity against CHO cells assessed as cell killing effect after 72 hrs by MTT assay; format: cell-based; conditions: Cricetulus griseus; outline: as §2
B16-F10 [12] = test: Induction of apoptosis in mouse B16F10 cells assessed as early apoptotic cells at 2 uM after 45 hrs by annexinV-FITC/propidium iodide staining-based flow cytometric analysis (reference value: 0.1%); format: functional; outline: as §4

**Q.** With `C=C(C)[C@@H]1CC[C@]2(C(=O)NCCCNC(=S)Nc3ccc4c(c3)C(=O)OC43c4ccc(O)cc4Oc4cc(O)ccc43)CC[C@]3(C)[C@H](CC[C@@H]4[C@@]5(C)CC[C@H](O)C(C)(C)[C@@H]5CC[C@]43C)[C@@H]12` as the molecule, how does the Drug uptake [1] read?
**A.** Active

**Q.** And the IC50 [2]?
**A.** 9.78 µM

**Q.** What about the IC50 [3] of the same molecule?
**A.** 20 µM

**Q.** And the Drug uptake [4]?
**A.** Active

**Q.** And the IC50 [5]?
**A.** > 20 µM

**Q.** And the Drug uptake [6]?
**A.** Not Active

**Q.** With `C=C(C)[C@@H]1CC[C@]2(C(=O)NCCCOc3ccc(/C(=C4\C(=O)N(Cc5ccc(OC)cc5)c5ccccc54)c4ccc(O)cc4)cc3)CC[C@]3(C)[C@H](CC[C@@H]4[C@@]5(C)CC[C@H](O)C(C)(C)[C@@H]5CC[C@]43C)[C@@H]12` as the molecule, how does the Drug uptake [1] read?
**A.** Active

**Q.** And the IC50 [2]?
**A.** 2.63 µM

**Q.** What about the IC50 (OVCAR-3) of the same molecule?
**A.** 6.05 µM

**Q.** What about the IC50 [3] of the same molecule?
**A.** 2.3 µM

**Q.** What about the IC50 (MCF7) of the same molecule?
**A.** 7.4 µM

**Q.** And the Activity [7]?
**A.** Non-toxic

**Q.** What about the IC50 (A549) of the same molecule?
**A.** 2.56 µM

**Q.** And the Activity (B16-F10 [8])?
**A.** 54.6%

**Q.** And the IC50 (MDA-MB-231)?
**A.** 1.26 µM

**Q.** And the Drug uptake [4]?
**A.** Active

**Q.** What about the Activity (B16-F10 [9]) of the same molecule?
**A.** Active

**Q.** What about the Activity (B16-F10 [10]) of the same molecule?
**A.** 5%

**Q.** And the IC50 [5]?
**A.** > 20 µM

**Q.** What about the viability at 2 µM (B16-F10 [11]) of the same molecule?
**A.** 36.6%

**Q.** And the IC50 (CHO)?
**A.** > 20 µM

**Q.** And the Drug uptake [6]?
**A.** Not Active

**Q.** And the Activity (B16-F10 [12])?
**A.** 3.8%

**Q.** Which results are given for `COc1cccc2c1C(=O)c1c(O)c3c(c(O)c1C2=O)C[C@@](O)(C(=O)CO)C[C@@H]3O[C@H]1C[C@H](N)[C@H](O)[C@H](C)O1` [DOXORUBICIN]?
**A.** Drug uptake [1]: Active; IC50 [2]: 1.03 µM; IC50 [3]: 0.663 µM; Activity [7]: Toxic; Activity (B16-F10 [8]): 21.4%; Drug uptake [4]: Active; Activity (B16-F10 [9]): Active; Activity (B16-F10 [10]): 34.1%; IC50 [5]: 7.21 µM; viability at 2 µM (B16-F10 [11]): 43.4%; Drug uptake [6]: Active; Activity (B16-F10 [12]): 1.1%

**Q.** Which results are given for `COc1ccc(CN2C(=O)C(=C(c3ccc(O)cc3)c3ccc(O)cc3)c3ccccc32)cc1`?
**A.** Drug uptake [1]: Active; IC50 [2]: > 20 µM; IC50 (OVCAR-3): > 20 µM; IC50 [3]: > 20 µM; IC50 (MCF7): > 20 µM; Activity [7]: Non-toxic; Activity (B16-F10 [8]): 1.7%; IC50 (MDA-MB-231): > 20 µM; Drug uptake [4]: Active; Activity (B16-F10 [10]): 5.1%; IC50 [5]: > 20 µM; viability at 2 µM (B16-F10 [11]): 93%; IC50 (CHO): > 20 µM; Drug uptake [6]: Active; Activity (B16-F10 [12]): 0.2%

**Q.** What does the source list for `C=C(C)[C@@H]1CC[C@]2(C(=O)O)CC[C@]3(C)[C@H](CC[C@@H]4[C@@]5(C)CC[C@H](O)C(C)(C)[C@@H]5CC[C@]43C)[C@@H]12` [BETULINIC ACID]?
**A.** IC50 [2]: 10.2 µM; IC50 (OVCAR-3): 8.37 µM; IC50 [3]: > 20 µM; IC50 (MCF7): 10.5 µM; Activity [7]: Non-toxic; IC50 (A549): > 20 µM; Activity (B16-F10 [8]): 0.9%; IC50 (MDA-MB-231): > 20 µM; Activity (B16-F10 [9]): Active; Activity (B16-F10 [10]): 0%; IC50 [5]: > 20 µM; viability at 2 µM (B16-F10 [11]): 98.8%; IC50 (CHO): > 20 µM; Activity (B16-F10 [12]): 0.3%

**Q.** For `COc1ccc(CN2C(=O)/C(=C(/c3ccc(O)cc3)c3ccc(OCCCN)cc3)c3ccccc32)cc1`, which Drug uptake [1] is on record?
**A.** Active

**Q.** And the IC50 [2]?
**A.** > 20 µM

**Q.** And the IC50 [3]?
**A.** > 20 µM

**Q.** And the Activity [7]?
**A.** Non-toxic

**Q.** What about the IC50 (A549) of the same molecule?
**A.** 1.36 µM

**Q.** What about the Activity (B16-F10 [8]) of the same molecule?
**A.** 0.9%

**Q.** And the IC50 (MDA-MB-231)?
**A.** > 20 µM

**Q.** And the Drug uptake [4]?
**A.** Active

**Q.** What about the Activity (B16-F10 [10]) of the same molecule?
**A.** 8.4%

**Q.** What about the viability at 2 µM (B16-F10 [11]) of the same molecule?
**A.** 90.7%

**Q.** What about the Drug uptake [6] of the same molecule?
**A.** Not Active

**Q.** And the Activity (B16-F10 [12])?
**A.** 0%
